Laboratory results from ChEMBL document CHEMBL4043192, “The discovery of IDX21437: Design, synthesis and antiviral evaluation of 2'-α-chloro-2'-β-C-methyl branched uridine pronucleotides as potent liver-targeted HCV polymerase inhibitors” (Bioorg Med Chem Lett, 2017).

Columns and labels:
Hepatitis C virus = assay: Antiviral activity against HCV genotype 1b Con1 expressing NS3 protease infected in human Huh-7 cells assessed as reduction in viral RNA replication after 72 hrs by luciferase reporter gene assay; assay type: functional, cell-based, Hepacivirus hominis; settings: genotype 1b Con1, Huh-7, 72 h
[1] = Selectivity index, ratio of CC50 for human Huh-7 cells to EC50 for HCV genotype 1b Con1 expressing NS3 protease
Summary of the method: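 Selectivity index = CC50/EC50. EC50 from a luciferase-read Con1 subgenomic replicon assay in Huh-7 (GS4.1) cells.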

Liver = assay: Dose normalized AUC (0 to 24 hrs) in mouse liver assessed as 2'-C-MeUTP level at 10 mg/kg, po administered as single dose; assay type: ADME, organism-based; settings: in vivo
Summary of the method: (§1)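 Mice given a single oral 10 mg/kg dose. Triphosphate measured in liver and parent nucleoside in plasma. AUC expressed as dose-normalized AUC (AUC per mg/kg).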

Plasma = assay: Dose normalized AUC (0 to 24 hrs) in mouse plasma assessed as 2'-C-MeU level at 10 mg/kg, po administered as single dose; assay type: ADME, organism-based; settings: in vivo; summary of the method: as §1

CCOC(=O)[C@@H](C)N[P@](=O)(OC[C@H]1O[C@@H](n2ccc(=O)[nH]c2=O)[C@](C)(Cl)[C@@H]1O)Oc1ccccc1
EC50 (Hepatitis C virus): 2550 nM
Ratio CC50/EC50 [1]: >39

CCOC(=O)[C@@H](CC(C)C)N[P@@](=O)(OC[C@H]1O[C@@H](n2ccc(=O)[nH]c2=O)[C@](C)(Cl)[C@@H]1O)Oc1ccccc1
EC50 (Hepatitis C virus): 37400 nM
Ratio CC50/EC50 [1]: >3

CC(C)OC(=O)[C@@H](N[P@](=O)(OC[C@H]1O[C@@H](n2ccc(=O)[nH]c2=O)[C@](C)(Cl)[C@@H]1O)Oc1ccccc1)C(C)C
EC50 (Hepatitis C virus): > 100000 nM
Ratio CC50/EC50 [1]: >1

CC(C)OC(=O)[C@@H](C)N[P@](=O)(OC[C@H]1O[C@@H](n2ccc(=O)[nH]c2=O)[C@](C)(Cl)[C@@H]1O)Oc1ccccc1
EC50 (Hepatitis C virus): 9600 nM
AUC/dose (Liver): 3750 pmol·h/g
Ratio CC50/EC50 [1]: >10
AUC/dose (Plasma): 1050 pmol·h/mL

C[C@H](N[P@@](=O)(OC[C@H]1O[C@@H](n2ccc(=O)[nH]c2=O)[C@](C)(Cl)[C@@H]1O)Oc1ccccc1)C(=O)OCc1ccccc1
EC50 (Hepatitis C virus): 185 nM
AUC/dose (Liver): 1200 pmol·h/g
Ratio CC50/EC50 [1]: >541
AUC/dose (Plasma): 1900 pmol·h/mL

CC(C)OC(=O)[C@@H](C)NP(=O)(N[C@H](C)C(=O)OC(C)C)OC[C@H]1O[C@@H](n2ccc(=O)[nH]c2=O)[C@](C)(Cl)[C@@H]1O
EC50 (Hepatitis C virus): > 100000 nM
AUC/dose (Liver): 490 pmol·h/g
Ratio CC50/EC50 [1]: >1
AUC/dose (Plasma): 210 pmol·h/mL

CC(C)(CO)C(=O)SCCO[P@@]1(=O)OC[C@H]2O[C@@H](n3ccc(=O)[nH]c3=O)[C@](C)(Cl)[C@@H]2O1
EC50 (Hepatitis C virus): 417 nM
AUC/dose (Liver): 3600 pmol·h/g
Ratio CC50/EC50 [1]: >240
AUC/dose (Plasma): 710 pmol·h/mL

CCOC(=O)[C@H](CC(C)C)N[P@](=O)(OC[C@H]1O[C@@H](n2ccc(=O)[nH]c2=O)[C@](C)(Cl)[C@@H]1O)Oc1ccccc1
EC50 (Hepatitis C virus): 291 nM
AUC/dose (Liver): 270 pmol·h/g
Ratio CC50/EC50 [1]: >344
AUC/dose (Plasma): 2100 pmol·h/mL

CCOC(=O)[C@H](C)N[P@](=O)(OC[C@H]1O[C@@H](n2ccc(=O)[nH]c2=O)[C@](C)(Cl)[C@@H]1O)Oc1ccccc1
EC50 (Hepatitis C virus): 257 nM
AUC/dose (Liver): 400 pmol·h/g
Ratio CC50/EC50 [1]: >389
AUC/dose (Plasma): 1100 pmol·h/mL

CC(C)OC(=O)[C@H](C)N[P@@](=O)(OC[C@H]1O[C@@H](n2ccc(=O)[nH]c2=O)[C@](C)(Cl)[C@@H]1O)Oc1ccccc1
EC50 (Hepatitis C virus): 953 nM
AUC/dose (Liver): 840 pmol·h/g
Ratio CC50/EC50 [1]: >105
AUC/dose (Plasma): 970 pmol·h/mL

CCOC(=O)NCC(C)(C)C(=O)SCCOP1(=O)OC[C@H]2O[C@@H](n3ccc(=O)[nH]c3=O)[C@](C)(Cl)[C@@H]2O1 (single isomer, unassigned; 27b)
EC50 (Hepatitis C virus): 73 nM
AUC/dose (Liver): 3300 pmol·h/g
Ratio CC50/EC50 [1]: >1370

C[C@H](N[P@](=O)(OC[C@H]1O[C@@H](n2ccc(=O)[nH]c2=O)[C@](C)(Cl)[C@@H]1O)Oc1ccccc1)C(=O)OCc1ccccc1
EC50 (Hepatitis C virus): 71 nM
AUC/dose (Liver): 850 pmol·h/g
Ratio CC50/EC50 [1]: >1408
AUC/dose (Plasma): 2500 pmol·h/mL

CCOC(=O)NCC(C)(C)C(=O)SCCO[P@](=O)(NCc1ccccc1)OC[C@H]1O[C@@H](n2ccc(=O)[nH]c2=O)[C@](C)(Cl)[C@@H]1O
EC50 (Hepatitis C virus): 1270 nM
Ratio CC50/EC50 [1]: >79

CC(C)OC(=O)[C@@H](C)N[P@@]1(=O)OC[C@H]2O[C@@H](n3ccc(=O)[nH]c3=O)[C@](C)(Cl)[C@@H]2O1
EC50 (Hepatitis C virus): 31800 nM
AUC/dose (Liver): 2400 pmol·h/g
Ratio CC50/EC50 [1]: >3
AUC/dose (Plasma): 770 pmol·h/mL

CC(C)OC(=O)[C@H](C)NP(=O)(N[C@@H](C)C(=O)OC(C)C)OC[C@H]1O[C@@H](n2ccc(=O)[nH]c2=O)[C@](C)(Cl)[C@@H]1O
EC50 (Hepatitis C virus): 12000 nM
Ratio CC50/EC50 [1]: >8

CC(C)OC(=O)[C@@H](N[P@@](=O)(OC[C@H]1O[C@@H](n2ccc(=O)[nH]c2=O)[C@](C)(Cl)[C@@H]1O)Oc1ccccc1)C(C)C
EC50 (Hepatitis C virus): > 100000 nM
Ratio CC50/EC50 [1]: >1

CC(C)C[C@H](N[P@](=O)(OC[C@H]1O[C@@H](n2ccc(=O)[nH]c2=O)[C@](C)(Cl)[C@@H]1O)Oc1ccccc1)C(=O)OC(C)C
EC50 (Hepatitis C virus): 1110 nM
Ratio CC50/EC50 [1]: >90

CCCCOC(=O)[C@@H](C)N[P@@](=O)(OC[C@H]1O[C@@H](n2ccc(=O)[nH]c2=O)[C@](C)(Cl)[C@@H]1O)Oc1ccccc1
EC50 (Hepatitis C virus): 2180 nM
AUC/dose (Liver): 8400 pmol·h/g
Ratio CC50/EC50 [1]: >46
AUC/dose (Plasma): 1700 pmol·h/mL

CC(C)OC(=O)[C@H](C)N[P@]1(=O)OC[C@H]2O[C@@H](n3ccc(=O)[nH]c3=O)[C@](C)(Cl)[C@@H]2O1
EC50 (Hepatitis C virus): 508 nM
AUC/dose (Liver): 21 pmol·h/g
Ratio CC50/EC50 [1]: >197
AUC/dose (Plasma): 570 pmol·h/mL

CCOC(=O)NCC(C)(C)C(=O)SCCOP1(=O)OC[C@H]2O[C@@H](n3ccc(=O)[nH]c3=O)[C@](C)(Cl)[C@@H]2O1 (single isomer, unassigned; 27a)
EC50 (Hepatitis C virus): 351 nM
Ratio CC50/EC50 [1]: >285

CC(C)(CO)C(=O)SCCOP1(=O)OC[C@H]2O[C@@H](n3ccc(=O)[nH]c3=O)[C@](C)(Cl)[C@@H]2O1 (single isomer, unassigned)
EC50 (Hepatitis C virus): 248 nM
AUC/dose (Liver): 5000 pmol·h/g
Ratio CC50/EC50 [1]: >403
AUC/dose (Plasma): 1300 pmol·h/mL

CC(C)OC(=O)[C@@H](C)N[P@]1(=O)OC[C@H]2O[C@@H](n3ccc(=O)[nH]c3=O)[C@](C)(Cl)[C@@H]2O1
EC50 (Hepatitis C virus): 42300 nM
AUC/dose (Liver): 7500 pmol·h/g
Ratio CC50/EC50 [1]: >2
AUC/dose (Plasma): 910 pmol·h/mL

CCOC(=O)[C@H](C)N[P@@](=O)(OC[C@H]1O[C@@H](n2ccc(=O)[nH]c2=O)[C@](C)(Cl)[C@@H]1O)Oc1ccccc1
EC50 (Hepatitis C virus): 845 nM
AUC/dose (Liver): 840 pmol·h/g
Ratio CC50/EC50 [1]: >118
AUC/dose (Plasma): 1100 pmol·h/mL

CC(C)C[C@H](N[P@@](=O)(OC[C@H]1O[C@@H](n2ccc(=O)[nH]c2=O)[C@](C)(Cl)[C@@H]1O)Oc1ccccc1)C(=O)OC(C)C
EC50 (Hepatitis C virus): 12600 nM
Ratio CC50/EC50 [1]: >8

CCOC(=O)NCC(C)(C)C(=O)SCCO[P@@](=O)(NCc1ccccc1)OC[C@H]1O[C@@H](n2ccc(=O)[nH]c2=O)[C@](C)(Cl)[C@@H]1O
EC50 (Hepatitis C virus): 1160 nM
Ratio CC50/EC50 [1]: >86

CC(C)(CO)C(=O)SCCO[P@](=O)(NCc1ccccc1)OC[C@H]1O[C@@H](n2ccc(=O)[nH]c2=O)[C@](C)(Cl)[C@@H]1O
EC50 (Hepatitis C virus): 3610 nM
AUC/dose (Liver): 96 pmol·h/g
Ratio CC50/EC50 [1]: >28
AUC/dose (Plasma): 590 pmol·h/mL

CCOC(=O)[C@@H](C)N[P@@](=O)(OC[C@H]1O[C@@H](n2ccc(=O)[nH]c2=O)[C@](C)(Cl)[C@@H]1O)Oc1ccccc1
EC50 (Hepatitis C virus): 8140 nM
Ratio CC50/EC50 [1]: >12

CC(C)OC(=O)[C@H](C)N[P@](=O)(OC[C@H]1O[C@@H](n2ccc(=O)[nH]c2=O)[C@](C)(Cl)[C@@H]1O)Oc1ccccc1
EC50 (Hepatitis C virus): 158 nM
AUC/dose (Liver): 560 pmol·h/g
Ratio CC50/EC50 [1]: >633
AUC/dose (Plasma): 1300 pmol·h/mL

CC(C)(CO)C(=O)SCCOP(=O)(NCc1ccccc1)OC[C@H]1O[C@@H](n2cnc3c(=O)[nH]c(N)nc32)[C@](C)(O)[C@@H]1O (some centres not stated)
EC50 (Hepatitis C virus): 203 nM
AUC/dose (Liver): 275 pmol·h/g
Ratio CC50/EC50 [1]: >370
AUC/dose (Plasma): 45 pmol·h/mL

CCCCOC(=O)[C@@H](C)N[P@](=O)(OC[C@H]1O[C@@H](n2ccc(=O)[nH]c2=O)[C@](C)(Cl)[C@@H]1O)Oc1ccccc1
EC50 (Hepatitis C virus): 528 nM
AUC/dose (Liver): 7200 pmol·h/g
Ratio CC50/EC50 [1]: >189
AUC/dose (Plasma): 1700 pmol·h/mL

CCOC(=O)[C@H](CC(C)C)N[P@@](=O)(OC[C@H]1O[C@@H](n2ccc(=O)[nH]c2=O)[C@](C)(Cl)[C@@H]1O)Oc1ccccc1
EC50 (Hepatitis C virus): 2490 nM
AUC/dose (Liver): 220 pmol·h/g
Ratio CC50/EC50 [1]: >40
AUC/dose (Plasma): 940 pmol·h/mL

C[C@@H](N[P@](=O)(OC[C@H]1O[C@@H](n2ccc(=O)[nH]c2=O)[C@](C)(Cl)[C@@H]1O)Oc1ccccc1)C(=O)OCc1ccccc1
EC50 (Hepatitis C virus): 819 nM
AUC/dose (Liver): 6900 pmol·h/g
Ratio CC50/EC50 [1]: >122
AUC/dose (Plasma): 1700 pmol·h/mL

CCOC(=O)[C@@H](CC(C)C)N[P@](=O)(OC[C@H]1O[C@@H](n2ccc(=O)[nH]c2=O)[C@](C)(Cl)[C@@H]1O)Oc1ccccc1
EC50 (Hepatitis C virus): > 100000 nM
Ratio CC50/EC50 [1]: >1
